This is a sample that favours compounds with a hit; in the whole collection about 9.4% have one here.
CSC inhib: cancer stem cell inhibition. inhibition, % at 7.5 µM. AID 2717. 300,000 tested, 1.1% active. cancer stem cell-like cells viability, luminescence; in the data active = inhibition above about 75%; inconclusive = no clear call, values can overlap the other calls; tested in HMLE shEcad cells
Beta cell apopt: blocks beta cell apoptosis; INS-1E cytokine-induced death, ATP luminescence, 48 h; percent of positive-control rescue, neutral wells zero; 300,000 tested, 0.8% active; protection from apoptosis, % (no concentration beside the values);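 active = Every replicate reaches about 75%, or at least half do and their mean reaches it too, limit read from the data; inconclusive = At least half of replicates reach the limit but their mean does not; inactive = Under half of replicates reach the limit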;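 note: 0% = cytokine-treated negative control wells and 100% = positive control rescue; higher means more ATP so stronger rescue from cytokine killing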
SKKanGAS inh: blocks kanamycin growth of S. pyogenes SKKanGAS strain; inhibition, % at 7.5 µM; 300,000 tested, 1.3% active; BacTiter-Glo, 6 h; AID 1662;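 active = mean replicate score, as percent of positive control median, at least 50; inconclusive = mean below 50 but one replicate at or above 50; inactive = mean and every replicate below 50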;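 note: strain carries kanamycin resistance gene driven by streptokinase promoter and grows in 40 µg/ml kanamycin; loss of luminescence reflects streptokinase promoter inhibition or plain growth inhibition; 0% = median of DMSO wells and 100% = positive control at its reference dose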
T cruzi repl: blocks replication of Trypanosoma cruzi; T. cruzi beta-gal in NIH3T3, luminescence, 90 h; inhibition, % (no concentration beside the values); 300,000 tested, 1.4% active; AID 1885;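 active = mean inhibition across valid replicates above about 55%, limit read from the data; inconclusive = mean below that limit but half or more replicates reach it; inactive = mean below it, under half of replicates reach it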;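 note: signal also drops with host cell toxicity which is not excluded here; 0% = plate median of DMSO wells and 100% = zero luminescence signal; higher percent means less beta-gal luminescence so fewer parasites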
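Material: NIH/3T3 host cells with β-galactosidase reporter T. cruzi; Input: 5,000 host fibroblasts per well; Medium: DMEM, 2% fetal bovine serum; Compound: 50 nL DMSO compound solution per well; Schedule: 3 h host attachment, then at least 90 h co-culture; Detection: luminescent β-galactosidase signal after 60 min lysis.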
Mdm2 MdmX PPI: human Mdm2/MdmX binding inhibition; SaOS-2 split-luciferase Mdm2/MdmX complementation, luminescence; inhibition, % at 8 µM; O15151+Q00987; 330,000 tested, 3% active;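 active = inhibition of at least 50% at 8 µM in the primary screen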
Lmaj promast: reduces viability of Leishmania major promastigotes. 200,000 tested, 9% active. resazurin fluorescence viability. inhibition, % at 10 µM; in the data active = inhibition above about 50%;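 note: promastigotes grown with compound for 44 hours at 28 °C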
Mdm2-MdmX conf: confirmation of human Mdm2/MdmX interaction inhibitors; shares compounds with Mdm2 MdmX PPI; Mdm2-MdmX binding, luminescent assay; inhibition, % at 8 µM; 10,000 tested, 55% active; AID 489028; in the data active = inhibition above about 40%
FLuc counter: full-length luciferase inhibition in Mdm2/MdmX counter-screen. shares compounds with Mdm2 MdmX PPI. SaOS-2 full-length luciferase counterscreen, luminescence. inhibition, % at 8 µM. 6,200 tested, 77% active. AID 504607;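 active = mean inhibition at 8 µM reaching about 37%, which flags the compound as non-specific, limit read from the data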;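 note: p53-null SaOS-2 cells with luciferase driven by a doxycycline-inducible promoter; compound on cells about two nights before reading with doxycycline added after day one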
An asterisk follows results filed as active; u = inconclusive; x = no result shown.

SMILES	CSC inhib	Beta cell apopt	SKKanGAS inh	T cruzi repl	Mdm2 MdmX PPI	Lmaj promast	Mdm2-MdmX conf	others
Cc1csc(SCC(=O)Nc2nc(-c3ccccc3)cs2)n1	-12	-10	-5	1	-19	-3	x
O=C1c2ccc3c4c(ccc(c24)C(=O)N1c1cccc(O)c1)C(=O)N(c1cccc(O)c1)C3=O	12	118*	65*	10	65*	x	47*	FLuc counter=1
O=C(Nc1nc(-c2cccc3ccccc23)cs1)c1ccc2c(c1)S(=O)(=O)c1ccccc1C2=O	u	28	-3	-9	95*	-5	18
Cc1ccc(O)c(NC(=O)c2cc3nc4c(c(C(F)(F)F)n3n2)CCc2ccccc2-4)c1	-1	-1	-8	-5	80*	-4	32	FLuc counter=80*
C=CCC[C@H](Cc1ccc(F)cc1)C(=O)OC[C@@H](Cc1c[nH]c2ccccc12)NC(=O)[C@H](CC=C)CC(=O)N(CCO)Cc1ccccc1	92*	-13	x	x	94*	x	34
O=C(Nc1cccnc1)c1cnn2c(C(F)F)cc(C3CC3)nc12	-3	3	2	-3	37	13	x
Oc1c(C(Nc2ccccn2)c2ccccn2)ccc2cccnc12 (stereo not given)	-4	87*	72*	55*	53*	100*	71*	FLuc counter=45*
O=C(C[C@@H]1C/C=C/CC[C@H](Cc2ccc(F)cc2)C(=O)OC[C@@H](Cc2ccccc2)NC1=O)N[C@H](CO)Cc1ccccc1	105*	124*	x	x	96*	x	93*	FLuc counter=30
O=C(Nc1cccnc1)c1ccc([N+](=O)[O-])o1	54	-32	26	19	20	x	x
CC(C(=O)Nc1cccnc1)c1ccc([N+](=O)[O-])cc1 (stereo not given)	-5	6	4	2	-7	7	x
Cc1cccn2cc(CCNS(=O)(=O)c3cccc([N+](=O)[O-])c3)nc12	-22	-8	8	1	6	x	x
Cn1nc(C(F)(F)F)c(/C=N/OC(=O)c2ccccc2Cl)c1SCc1ccccc1Cl	50	-13	24	-43	55*	4	15
O=C(CSc1ccc(-c2ccc(Cl)cc2)nn1)NC1CCCC1	-8	5	u	15	6	x	x
N#C/C(=N\Nc1ccc(Cl)cc1)C(=O)c1ccccc1	59	99*	30	-6	84*	-1	56*	FLuc counter=44*
O=C(c1ccccc1)N1CCN(C2C3CC4CC(C3)CC2C4)CC1 (stereo not given)	40	6	-8	12	-14	29	x
O=C(CSc1nc2nc(-c3cccs3)cc(C(F)(F)F)c2c(=O)[nH]1)Nc1ccc(F)c(F)c1	104*	25	88*	-10	74*	-6	46*	FLuc counter=80*
CC(C(=O)NC(C)(C)C)N1C(=O)c2cccc3cccc(c23)C1=O (stereo not given)	1	5	1	30	22	8	x
COC(=O)COc1ccc(/C=N/NC(=O)c2ccc(N(Cc3ccccc3)S(C)(=O)=O)cc2)cc1	22	-2	2	8	61*	58*	22
CNC[C@H](Cc1ccccc1)NC[C@@H](Cc1cccc2ccccc12)NCCc1ccc(C)cc1	108*	107*	94*	48	100*	x	86*	FLuc counter=51*
Cc1ccc(S(=O)(=O)Nc2cccc(C(=O)NCc3cccnc3)c2)cc1F	59	20	8	10	51*	x	76*	FLuc counter=62*
Cn1nc(C(=O)OCC(=O)Nc2ccc3ccccc3c2)c2ccccc2c1=O	2	-3	-11	-4	-21	-6	x
CCOC(=O)C1=C(C)NC(=S)N(C(C)=O)C1c1ccc(OC)c(OC)c1 (stereo not given)	7	5	8	-16	57*	x	8
C#CCOCCOCCOCCNc1nc(N2CCN(C(=O)Cn3cc(CCCN=C(N)N)nn3)CC2)nc(N2CCN(C(=O)[C@H](CCCCN)n3cc(CCCC)nn3)CC2)n1	-8	-4	x	x	-3	x	x
Cc1cc(N2CCN(C)CC2)ccc1NC(=O)c1c2c(nc3ccccc13)CCN(Cc1ccccc1)C2	-14	99*	-26	58*	100*	100*	100*	FLuc counter=52*
CCN(CC)S(=O)(=O)c1cccc(C(=O)N/N=C/c2ccccc2OCC(=O)O)c1	-23	-7	1	-11	-14	1	x
SMILES	CSC inhib	Beta cell apopt	SKKanGAS inh	T cruzi repl	Mdm2 MdmX PPI	Lmaj promast	Mdm2-MdmX conf	others
CN(C)CCSc1nc(O)c(-c2ccccc2)c(=O)n1-c1ccccc1	4	-4	-1	-5	24	x	x
CCOc1cc2[nH]c(=S)n(C3CC3)c(=O)c2cc1OCC	-5	3	3	1	-4	-5	x
CC(=O)Nc1nc2ccccc2n1Cc1ccccc1C	x	-13	25	31	79*	96*	59*	FLuc counter=71*
O=C(Cn1ncc(Cl)c(Cl)c1=O)NC1CCCCC1	x	-9	x	x	100*	x	76*	FLuc counter=56*
CCCNc1nc2c(c(=O)[nH]c(=O)n2C)n1Cc1cccc(Br)c1	16	-3	-1	19	66*	3	35
CCOC(=O)COc1cccc2c(=O)n(CC(=O)NCc3ccc(F)cc3)ccc12	63	4	-15	37	59*	x	61*	FLuc counter=83*
COc1ccc(Cn2c3ccc(OC)cc3c3nc4ccccc4nc32)cc1	u	-2	1	-2	51*	0	24
CN(C)CC(CCC(CN(C)C)C(O)(c1ccccc1)c1ccccc1)C(O)(c1ccccc1)c1ccccc1 (stereo not given)	x	x	-5	40	100*	x	99*	FLuc counter=52*
CCOc1cc(C(=O)O/N=C(\N)c2ccccn2)cc(OCC)c1OCC	-7	3	-4	31	77*	x	68*	FLuc counter=85*
COc1ccc(NC(=O)c2cc(=O)c3ccccc3o2)cc1Cl	1	7	1	2	52*	x	47*	FLuc counter=95*
O=S(=O)(Nc1ccon1)c1ccc(Br)cc1	-11	x	-2	5	-10	x	x
CC(C)C(NC(=O)c1ccccc1)C(=O)N1CCCCCC1 (stereo not given)	-10	1	2	-5	8	x	x
CCCOc1ccc(C(=O)CCC(=O)OCC(=O)Nc2ccc(Oc3ccccc3)cc2)cc1	-9	-2	4	-20	17	-5	x
O=C(C1CCN(Cc2ccccc2)CC1)N1CCCC1	2	-12	2	-9	7	-4	x
Cc1ccc(-c2csc3ncnc(SCC(N)=O)c23)cc1	-7	-4	-5	-3	27	-11	x
O=C(Cn1cnc2cc([N+](=O)[O-])ccc2c1=O)NC(c1ccccc1)c1ccccc1	8	-2	3	52	18	12	x
